# Source: ChEMBL document CHEMBL1153852, “Steroidal lactones as inhibitors of 17beta-hydroxysteroid dehydrogenase type 5: chemical synthesis, enzyme inhibitory activity, and assessment of estrogenic and androgenic activities” (Eur J Med Chem, 2009)
# The source made the active and inactive calls. No cut-off for these calls is given here.
# How the values were obtained:
# [1] = target: T1, 17-beta-hydroxysteroid dehydrogenase type 1 (Homo sapiens) (UniProt P14061); assay: Inhibition of human 17beta-HSD1 expressed in HEK293 cells assessed as enzyme-mediated transformation of [14C]-E1 in to [14C]-E2 at 1 uM; assay type: cell-based
# T1 sequence (whole entry): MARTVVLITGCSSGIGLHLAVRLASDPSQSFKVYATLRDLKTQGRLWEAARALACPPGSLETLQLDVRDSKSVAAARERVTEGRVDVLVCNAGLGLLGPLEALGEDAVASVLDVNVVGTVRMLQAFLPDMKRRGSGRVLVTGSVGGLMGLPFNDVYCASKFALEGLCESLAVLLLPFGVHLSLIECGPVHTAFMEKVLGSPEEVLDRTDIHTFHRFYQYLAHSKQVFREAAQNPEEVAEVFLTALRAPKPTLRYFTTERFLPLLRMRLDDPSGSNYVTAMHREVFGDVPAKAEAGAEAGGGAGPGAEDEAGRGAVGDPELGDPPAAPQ
# [2] = target: T2, 17-beta-hydroxysteroid dehydrogenase type 3 (Homo sapiens) (UniProt P37058); assay: Inhibition of human 17beta-HSD3 expressed in HEK293 cells assessed as enzyme-mediated transformation of [14C]-4-androstene-3,17-dione in to [14C]-testosterone at 1 uM; assay type: cell-based
# T2 sequence (whole entry): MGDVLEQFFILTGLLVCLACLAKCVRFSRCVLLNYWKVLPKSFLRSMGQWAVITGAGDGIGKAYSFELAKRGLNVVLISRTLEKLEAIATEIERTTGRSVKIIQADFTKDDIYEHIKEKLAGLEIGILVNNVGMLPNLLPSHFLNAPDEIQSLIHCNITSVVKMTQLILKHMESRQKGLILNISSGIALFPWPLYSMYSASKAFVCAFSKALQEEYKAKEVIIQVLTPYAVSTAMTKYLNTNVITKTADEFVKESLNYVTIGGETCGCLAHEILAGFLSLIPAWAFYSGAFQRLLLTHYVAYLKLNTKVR
# [3] = target: T3, 17-beta-hydroxysteroid dehydrogenase type 2 (Homo sapiens) (UniProt P37059); assay: Inhibition of human 17beta-HSD2 expressed in HEK293 cells assessed as enzyme-mediated transformation of [14C]-testosterone in to [14C]-4-androstene-3,17-dione at 0.1 uM; assay type: cell-based
# T3 sequence (whole entry): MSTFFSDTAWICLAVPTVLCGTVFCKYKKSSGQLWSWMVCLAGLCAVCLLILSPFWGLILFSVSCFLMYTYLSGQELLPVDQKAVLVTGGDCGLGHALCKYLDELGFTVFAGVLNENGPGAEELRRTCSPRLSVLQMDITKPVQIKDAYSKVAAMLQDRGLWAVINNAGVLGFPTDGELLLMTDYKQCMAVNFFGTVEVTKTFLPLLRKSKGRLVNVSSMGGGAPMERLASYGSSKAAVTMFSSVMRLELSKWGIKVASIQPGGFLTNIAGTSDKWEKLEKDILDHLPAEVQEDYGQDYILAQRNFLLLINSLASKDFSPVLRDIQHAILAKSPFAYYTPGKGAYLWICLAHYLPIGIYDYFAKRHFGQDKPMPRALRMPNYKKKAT
# [4] = target: T3, 17-beta-hydroxysteroid dehydrogenase type 2 (Homo sapiens); assay: Inhibition of human 17beta-HSD2 expressed in HEK293 cells assessed as enzyme-mediated transformation of [14C]-testosterone in to [14C]-4-androstene-3,17-dione at 1 uM; assay type: cell-based
# [5] = target: T4, Estrogen receptor (Rattus norvegicus) (UniProt P06211); assay: Binding affinity to rat uterus estrogen receptor at 0.1 uM
# T4 sequence (whole entry): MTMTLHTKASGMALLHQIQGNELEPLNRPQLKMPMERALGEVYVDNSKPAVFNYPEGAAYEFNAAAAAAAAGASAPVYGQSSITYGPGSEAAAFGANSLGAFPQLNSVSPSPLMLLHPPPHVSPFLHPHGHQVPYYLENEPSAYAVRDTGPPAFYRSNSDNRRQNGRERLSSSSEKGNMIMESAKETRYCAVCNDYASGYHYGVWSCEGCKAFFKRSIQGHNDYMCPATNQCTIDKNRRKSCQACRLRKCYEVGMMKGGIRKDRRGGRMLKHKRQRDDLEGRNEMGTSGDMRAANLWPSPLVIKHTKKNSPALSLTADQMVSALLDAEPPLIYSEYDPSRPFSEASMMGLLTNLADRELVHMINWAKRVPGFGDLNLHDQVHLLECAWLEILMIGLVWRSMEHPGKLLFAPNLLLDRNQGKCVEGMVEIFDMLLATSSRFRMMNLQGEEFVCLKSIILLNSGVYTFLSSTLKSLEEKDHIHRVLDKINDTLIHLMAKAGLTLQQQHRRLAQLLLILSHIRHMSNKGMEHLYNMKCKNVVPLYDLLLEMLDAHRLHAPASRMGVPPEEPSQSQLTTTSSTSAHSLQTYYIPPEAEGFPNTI
# [6] = target: T5, Glucocorticoid receptor (Rattus norvegicus) (UniProt P06536); assay: Binding affinity to rat liver glucocorticoid receptor at 0.1 uM
# T5 sequence (whole entry): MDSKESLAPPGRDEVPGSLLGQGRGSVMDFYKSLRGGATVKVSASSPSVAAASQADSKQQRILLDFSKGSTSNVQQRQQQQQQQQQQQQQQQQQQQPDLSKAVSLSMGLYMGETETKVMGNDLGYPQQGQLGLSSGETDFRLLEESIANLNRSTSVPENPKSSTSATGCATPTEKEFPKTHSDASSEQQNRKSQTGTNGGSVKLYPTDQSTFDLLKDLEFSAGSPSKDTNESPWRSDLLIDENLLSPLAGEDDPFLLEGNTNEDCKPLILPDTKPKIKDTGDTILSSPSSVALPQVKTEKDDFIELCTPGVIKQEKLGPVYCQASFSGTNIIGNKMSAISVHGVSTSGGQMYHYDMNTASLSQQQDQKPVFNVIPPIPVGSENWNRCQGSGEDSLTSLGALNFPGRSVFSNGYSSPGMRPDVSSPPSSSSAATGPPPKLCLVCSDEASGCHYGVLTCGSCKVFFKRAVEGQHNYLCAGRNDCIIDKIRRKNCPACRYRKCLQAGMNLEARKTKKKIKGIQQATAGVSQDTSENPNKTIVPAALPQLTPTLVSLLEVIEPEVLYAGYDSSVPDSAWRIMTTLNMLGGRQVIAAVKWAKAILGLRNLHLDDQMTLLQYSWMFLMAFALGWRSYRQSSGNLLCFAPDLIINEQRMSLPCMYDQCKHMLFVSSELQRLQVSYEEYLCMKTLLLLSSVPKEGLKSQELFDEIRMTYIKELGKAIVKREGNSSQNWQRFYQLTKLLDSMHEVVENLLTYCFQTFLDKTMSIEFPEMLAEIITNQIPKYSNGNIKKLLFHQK
# Outline: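 Rat liver glucocorticoid receptor competitive binding, reported as % binding. Bound and free steroid are separated by dextran-coated charcoal adsorption instead of protamine sulfate precipitation.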
Activity [3],Activity [4],Activity [5],Activity [6],SMILES,inhibition [1],inhibition [2]
–,–,–,–,CC1(C)CC[C@@]2(CC[C@H]3[C@@H]4CCc5ccccc5[C@H]4CC[C@@]32C)OC1=O,50%,64%
inactive,inactive,10%,0%,CC1(C)CC[C@@]2(CC[C@H]3[C@@H]4CCc5cc(O)ccc5[C@H]4CC[C@@]32C)OC1=O,–,–
